# Assay outcomes from PubChem.
# Phagocyt inh = inhibitors of macrophage phagocytosis, primary screen, imaging, J774A.1 cells, IgG beads; J774A.1 macrophage IgG-bead phagocytosis; inhibition, % at 5 µM; hit rate 0.07% among 110,000;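 active means inhibition above the mean of the plate negative controls plus 5 SD, cut at about 13% in these data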;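 further: phagocytic index as fraction of beads internalized from green versus red external bead signal; plate controls were DMSO negative control for no effect and cytochalasin-D positive control for full effect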
# Rev-RRE block = HIV-1 Rev-RRE binding inhibitors, primary screen, biochemical, FRET, protein-RNA interaction; P05866; AID 704, 2007; hit rate 0.79% among 97,000; Rev peptide-RRE RNA binding; inhibition, % at 8 µM;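 active means inhibition above the screen-wide mean plus 3 SD, cut at about 35% in these data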;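 further: 0% = median DMSO wells and 100% = median Neomycin B control wells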
#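 Assay system: Rev peptide and RRE RNA, both fluorescently labelled; times: 5 min preincubation and 15 min binding, 25 °C; detection: FRET, ex 480 nm, em 540 and 671 nm; read-out basis: % inhibition from 671/540 nm acceptor-to-donor ratio, scaled between controls; benchmarks: DMSO low control, neomycin B high control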
# Measles CPE = compounds protecting cells from measles virus cytopathic effect, primary screen, measles RdRp inhibitor project, single point, MLSMR library, absorbance; AID 841, 2007; hit rate 1.5% among 140,000; Measles virus-infected cells, CPE protection; protection (pct of control), % at 4 µM; in the data active means protection mostly above about 24%, no sharp cut-off; inactive means mostly below about 26%
# DAT uptake mod = changed hDAT dopamine uptake under cocaine IC80, either direction, primary screen, cocaine antagonist project, cell-based, LLC-PK1 hDAT, [14C]-dopamine uptake, MLSMR | hit rate 1.3% among 110,000 | AID 449768, 2010 | LLC-PK1 hDAT cells, [14C]-dopamine uptake with cocaine IC80; actives deviate in either direction | B-score at 10 µM;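 active means Z score or B-score, a plate-position-corrected score, falls beyond the plate's 99.7% confidence bounds, in either direction; inactive means both scores lie inside the 99.7% bounds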;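 further: scored against the spread of the other compound wells on the same plate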
# Target sequence (Q01959 whole entry, looked up): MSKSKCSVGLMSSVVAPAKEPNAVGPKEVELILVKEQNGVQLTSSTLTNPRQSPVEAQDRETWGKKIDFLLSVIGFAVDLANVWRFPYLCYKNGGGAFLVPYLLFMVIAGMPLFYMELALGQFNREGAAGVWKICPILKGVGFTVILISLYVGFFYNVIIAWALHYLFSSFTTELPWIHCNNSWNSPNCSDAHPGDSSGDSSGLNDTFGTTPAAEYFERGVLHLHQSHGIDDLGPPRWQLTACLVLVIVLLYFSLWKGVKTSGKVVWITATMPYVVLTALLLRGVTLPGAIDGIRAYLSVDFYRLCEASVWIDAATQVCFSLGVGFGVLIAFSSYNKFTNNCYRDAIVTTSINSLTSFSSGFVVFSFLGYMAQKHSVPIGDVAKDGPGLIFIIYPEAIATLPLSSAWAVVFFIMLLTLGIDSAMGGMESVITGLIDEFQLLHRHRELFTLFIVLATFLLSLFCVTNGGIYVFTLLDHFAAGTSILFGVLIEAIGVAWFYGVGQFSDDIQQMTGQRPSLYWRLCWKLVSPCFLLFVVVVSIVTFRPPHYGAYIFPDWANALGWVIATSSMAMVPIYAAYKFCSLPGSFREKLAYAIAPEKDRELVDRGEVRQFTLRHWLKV
# PTK2B oligo ant = antagonists of Pyk2 self-association, primary screen, Q293 cells, FERM NanoBiT luminescence, HTS; Protein-tyrosine kinase 2-beta (Homo sapiens), Q14289; stronger effect = lower value; z-score (the deposit names both 25 µM and 10 µM); hit rate 0.83% among 99,000;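 active means Z-score of -3 or lower, scaled per plate to the spread of control and sample wells; inactive means z-score above -3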;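 further: negative z-score means lost luminescence so less FERM oligomerization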
# Cav3 T inh = Cav3.2 calcium influx blockers – cell-based, Fluo-4 calcium fluorescence, FDSS, MLSMR library, primary screen; Cav3.2-expressing cells; stronger effect = lower value; B-score at 10 µM; hit rate 4% among 100,000; AID 449739, 2010;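 active means single-dose well whose peak fluorescence ratio is a statistical outlier from its plate by either plate-standardised score or position-corrected B-score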
# Active calls of the source: *; x = not tested or not shown; [ ] = another dose, or the depositor's remark. Hits are enriched below; roughly 5.9% of the tested compounds scored in any of these assays.
SMILES,Phagocyt inh,Rev-RRE block,Measles CPE,DAT uptake mod,PTK2B oligo ant,Cav3 T inh
COc1ccccc1NC(=O)c1sc2nc(Cc3ccccc3)cc(C(F)(F)F)c2c1N,-1,44*,5,0.39,0.66,-1.7
Cc1ccccc1/C=C/c1nc2ccccc2c(=O)n1CCc1ccccc1,-9,x,1,x,x,x
COc1ccc(-n2c(Cc3cccn3C)nnc2SCC(=O)Nc2ccccc2)cc1,0,0,13,0.23,x,-13*
COc1cc(/C=N/NC(=O)CN(Cc2ccco2)S(=O)(=O)c2ccccc2)ccc1O,-11,x,17,x,x,x
O=C(CN1CCN(Cc2cccc(Cl)c2)C1=O)NCc1ccccn1,0,2,34*,1.1,x,0.58
CCOC(=O)CN1C(=O)C(Sc2n[nH]c(-c3cccc(C)c3)n2)CCc2ccccc21 (configuration not stated),0,4,5,0.74,-0.69,-3
CCCn1c(=S)[nH]c2cc(C(=O)N3CCc4ccccc43)ccc2c1=O,1,-2,12,-0.97,-1.1,0.15
CC1(C)Cc2c(C#N)c(N3CCOCC3)nc(-c3ccccc3)c2CO1,x,13,6,0.63,-0.97,-1.5
O=C(CSc1nc2ccccc2[nH]1)Nc1ccccc1F,0,4,8,-0.034,-0.35,-0.37
COc1ccc(/C=N/NC(=O)CO/N=C(\C)c2cccs2)cc1,0,3,11,0.12,0.64,-0.46
COC(=O)/C(=C/c1ccco1)NC(=O)c1ccccc1,-3,x,7,x,x,x
COc1ccc(Sc2cnn(-c3ccccc3)c(=O)c2Cl)cc1,x,8,17,0.039,0.89,-0.5
COCc1nc2ccccc2n1Cc1ccccc1,x,5,15,0.32,0.17,-0.18
O=C(Nc1nc(-c2ccccc2)cs1)C1COc2ccccc2O1 (configuration not stated),1,9,28,-0.55,-0.47,-1.9
CC(C)(C)CN1C(N)=NC[C@@H]1Cc1ccc(O)cc1,x,x,x,-3.8*,x,0.14
CCOC(=O)CN1C(=O)C(Sc2n[nH]c(-c3ccc(C)cc3)n2)CCc2ccccc21 (configuration not stated),x,14,11,1.2,-1.5,-3.5*
O=C(Cn1c(=O)c2c(ncn2C2CCCC2)n(Cc2ccccc2)c1=O)N1CCc2ccccc21,-1,4,3,1,-0.57,-4.4*
CCCN1C2CCCC1CC(NC(=O)Nc1ccc(C(C)C)cc1)C2 (configuration not stated),x,6,3,0.012,2.1,-4.9*
O=C(CCl)Nc1ccccc1Sc1ccccc1,0,2,46*,-0.29,0.14,-0.3
COc1ccccc1Nc1ccc(S(=O)(=O)N2CCCCC2)cc1[N+](=O)[O-],x,x,6,x,x,x
COCCN(C(=O)CN1CCN(S(=O)(=O)c2ccc(F)cc2)CC1)c1c(N)n(Cc2ccccc2)c(=O)[nH]c1=O,-4,x,3,x,x,x
Cn1c(N)c(C(=O)c2ccc(F)cc2F)c(=O)n(C)c1=O,-1,x,17,x,x,x
Clc1ccc(C(c2nnnn2C2CCCCC2)N(Cc2cccnc2)Cc2ccco2)cc1 (configuration not stated),x,5,13,1.9,-0.52,-3.9*
C=CCN1C(=O)N(/C=C/C)c2cccc3cccc1c23,0,15,10,-0.34,-3.7*,-5*
Cc1ccc(Nc2ncccc2C(N)=O)cc1[N+](=O)[O-],-2,x,34,x,x,x
SMILES,Phagocyt inh,Rev-RRE block,Measles CPE,DAT uptake mod,PTK2B oligo ant,Cav3 T inh
CCC(C)n1ncn(-c2ccc(N3CCN(c4ccc(OC)cc4)CC3)cc2)c1=O (configuration not stated),10,x,40,x,0.28,x
COc1ccc(-n2c(SCC(=O)Nc3nc(C)cs3)nnc2-c2ccoc2C)cc1,x,11,9,1.4,-1.1,-6.5*
Cn1c(NCCc2ccccc2)cc(=O)n(C)c1=O,-3,6,34,-0.16,-0.88,0.14
Oc1c(C(c2cccc(F)c2)N2CCN(Cc3ccccc3)CC2)sc2ncnn12 (configuration not stated),x,x,2,0.053,x,0.16
CCN(CC)c1ccc(C=C2C(=O)OC3(CCCC3)OC2=O)cc1,-4,x,40*,x,3.7,x
O=c1c2c3c(sc2nc2n1CCCC2)CCC3,x,3,36*,-1.1,0.74,2
CCN1CCN(C(=O)Nc2cccc3ccccc23)CC1,0,0,20,-0.73,-3.2*,1.3
Cc1cc(C)c(S(=O)(=O)N2CCCCC2)cc1N(C)S(=O)(=O)c1ccc(Cl)cc1,-1,13,5,0.1,0.07,-4
COc1ccc(N2CCN(C(=O)COc3ccccc3)CC2)cc1,0,-3,16,1.9*,x,0.17
CCOC(=O)c1[nH]c2ccccc2c1NC(=O)c1cc(OC)c(OC)c(OC)c1,x,6,x,-0.0084,-0.39,-2.1
CCOC(=O)/C(C#N)=C1/C=C(C)NC(c2ccccc2O)=N1,-1,-1,16,-0.46,-2.9,-3
Fc1ccc(C2=CC(c3ccco3)n3ncnc3N2)cc1 (configuration not stated),-2,x,3,x,x,x
Cc1cccc(Cn2c(=O)c3c(nc4n3CCCN4Cc3ccccc3)n(C)c2=O)c1,-2,-3,7,3*,-1.5,-4
O=C(Cn1cnc2cc([N+](=O)[O-])ccc2c1=O)NC(c1ccccc1)c1ccccc1,x,x,7,x,x,x
CCOC(=O)N1CCN(CC(O)COc2ccc(C)cc2C(C)(C)C)CC1 (configuration not stated),-2,x,4,x,x,x
Nc1c(C(=O)Nc2nccs2)sc2nc(-c3cccs3)cc(C(F)(F)F)c12,1,104*[fluorescence artefact?],4,x,0.64,x
